Experimental findings from ChEMBL document CHEMBL4251655 (Eur J Med Chem, 2018) are described below.

The structures appear in SMILES notation. Active and inactive are the calls of the source. The rule behind the calls is not given here.

This assay has as its target T1, Mitogen-activated protein kinase kinase kinase 5 (Homo sapiens) (UniProt Q99683).
T1 sequence (whole entry): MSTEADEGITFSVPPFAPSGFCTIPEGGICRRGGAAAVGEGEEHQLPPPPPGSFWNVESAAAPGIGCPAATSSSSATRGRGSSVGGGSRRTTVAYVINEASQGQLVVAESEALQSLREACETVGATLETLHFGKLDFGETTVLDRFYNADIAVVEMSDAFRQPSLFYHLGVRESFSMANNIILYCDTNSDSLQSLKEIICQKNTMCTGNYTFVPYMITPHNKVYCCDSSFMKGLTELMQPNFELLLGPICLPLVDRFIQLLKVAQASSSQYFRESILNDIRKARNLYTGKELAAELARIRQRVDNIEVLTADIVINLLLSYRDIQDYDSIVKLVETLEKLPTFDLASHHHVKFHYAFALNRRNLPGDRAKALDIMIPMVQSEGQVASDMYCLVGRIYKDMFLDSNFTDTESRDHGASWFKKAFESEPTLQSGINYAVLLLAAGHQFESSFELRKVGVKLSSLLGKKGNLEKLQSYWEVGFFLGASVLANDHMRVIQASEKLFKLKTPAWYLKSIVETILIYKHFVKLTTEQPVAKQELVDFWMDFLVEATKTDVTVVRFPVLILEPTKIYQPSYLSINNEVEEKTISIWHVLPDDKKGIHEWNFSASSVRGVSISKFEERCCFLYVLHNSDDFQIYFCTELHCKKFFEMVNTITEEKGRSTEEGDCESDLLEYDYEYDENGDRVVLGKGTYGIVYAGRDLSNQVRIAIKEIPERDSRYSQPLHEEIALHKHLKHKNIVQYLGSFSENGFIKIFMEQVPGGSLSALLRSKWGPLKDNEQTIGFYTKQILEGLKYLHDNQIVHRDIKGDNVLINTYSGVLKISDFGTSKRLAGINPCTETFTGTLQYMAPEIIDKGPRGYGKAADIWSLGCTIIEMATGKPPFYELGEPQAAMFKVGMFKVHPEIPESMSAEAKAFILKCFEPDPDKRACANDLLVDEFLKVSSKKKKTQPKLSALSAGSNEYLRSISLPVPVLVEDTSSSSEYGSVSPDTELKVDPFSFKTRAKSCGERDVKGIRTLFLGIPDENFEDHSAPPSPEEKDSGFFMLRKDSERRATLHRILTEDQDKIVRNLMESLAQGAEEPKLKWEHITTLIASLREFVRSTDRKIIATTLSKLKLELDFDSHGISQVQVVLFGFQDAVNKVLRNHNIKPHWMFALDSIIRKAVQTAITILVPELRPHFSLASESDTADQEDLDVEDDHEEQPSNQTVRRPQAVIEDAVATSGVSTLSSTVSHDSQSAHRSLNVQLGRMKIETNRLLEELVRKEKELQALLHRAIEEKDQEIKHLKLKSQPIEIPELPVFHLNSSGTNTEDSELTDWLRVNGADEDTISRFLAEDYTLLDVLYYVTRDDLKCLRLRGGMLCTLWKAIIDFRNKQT
Put plainly: Inhibition of recombinant full length human ASK1 expressed in HEK293/AP1-Luc cells assessed as reduction in autophosphorylation at Thr-838 residue at 10 uM after 30 mins by Western blot analysis. Format: cell-based. The procedure, abridged:
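Stable HEK293/AP-1luc pools expressing wild-type or K709R full-length human ASK1 (or parental cells) plated in DMEM with 10% FBS, Geneticin and puromycin. Next day, washed in serum-free medium, then treated with 10 μM compound (final) at 37 °C for 30 min. Cells lysed in M-PER with protease/phosphatase inhibitors; protein by BCA; Western blot for ASK1, phospho-Thr838 ASK1 and α-tubulin.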

As to `COc1ccc(S(C)(=O)=O)cc1C(=O)Nc1cccc(-c2nncn2C(C)C)n1`, the inhibition entry is “Active”.
